7 compounds from ChEMBL document CHEMBL1145066, “Novel pyrone side tetracyclic psoralen derivatives: synthesis and photobiological evaluation” (J Med Chem, 2003) can be followed below.

Active and inactive are the calls of the source. No cut-off for these calls is given here. Where only a bound is given, the exact number is not on record here.

The species named for one assay is Cavia porcellus. Description: Skin Phototoxicity was tested on depilated Guinea Pigs (outbred Dunkin - Hartley strain) and erythema intensity was measured; Absent. The assay is classed as functional, organism-based.
The test system of assay [1] is HL-60. Description: Antiproliferative activity against HL-60 (human promyelocytic leukemic cells) after exposure to UV light. It counts as functional, cell-based. In a few lines:
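HL-60 cells grown in RPMI 1640 with 15% heat-inactivated FCS at 37 °C, 5% CO2. 10^5 cells/well were incubated 24 h, then test agent was added at various concentrations in complete medium. After 1 h in the dark, cells received a UVA dose of 0.793 J cm^-2 (lamps emitting >90% at 365 nm) and were incubated 24 h more. Viability was read by trypan blue; IC50 is the 50% reduction in cell number versus control cultures.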

Assay [2] concerns HL-60. As to the kind of experiment: Antiproliferative activity against HL-60 (human promyelocytic leukemic cells) in dark condition. It counts as functional, cell-based.
The test system of assay [3] is HeLa. As to the kind of experiment: Antiproliferative activity against HeLa (human cervix adenocarcinoma cells) after exposure to UV light. The assay is classed as functional, cell-based. The essentials:
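HeLa cells grown in F-12 with 10% heat-inactivated FCS at 37 °C, 5% CO2. 10^5 cells/well were incubated 24 h, switched to phenol-red-free DMEM, and given various agent concentrations. After 1 h they were irradiated with UVA at 0.793 J cm^-2 (365 nm lamps). Drug medium was then removed, and cells were kept 24 h in complete F-12. Trypan blue counts gave IC50 versus control.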

In assay [4] the test system is HeLa. As to the kind of experiment: Antiproliferative activity against HeLa (human cervix adenocarcinoma cells) in dark condition. It counts as functional, cell-based. In a few lines:
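Dark control on HeLa (F-12, 10% FCS, 37 °C, 5% CO2). 10^5 cells/well were seeded and, after 24 h, given phenol-red-free DMEM with various agent concentrations. No irradiation was applied, and compound was not washed out; cells were kept 24 h in complete F-12 with compound. Viability was by trypan blue; IC50 is the 50% drop in cell number relative to control cultures.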

For the compound `Cc1coc2c(OCCCN(C)C)c3oc(=O)c4c(c3cc12)CCCC4`, the Erythema intensity result in the assay listed under Cavia porcellus was “inactive”. For the same compound, the concentration for half-maximal inhibition (IC50) was 0.95 µM in the assay on HL-60 [1], 16 µM with HL-60 [2], 0.68 µM in the assay on HeLa [3] and above 20 µM in the assay on HeLa [4].

Consider `COc1c2occ(C)c2cc2c1oc(=O)c1ccccc12`, for which, in the assay filed under Cavia porcellus, the Erythema intensity entry was “inactive”. In addition, the IC50 was 11.8 µM with HL-60 [1], above 20 µM in the assay on HL-60 [2], above 20 µM in the assay on HeLa [3] and above 20 µM in the assay on HeLa [4].

`Cc1coc2c(OCCCN(C)C)c3oc(=O)c4ccccc4c3cc12`: in the assay listed under Cavia porcellus, the Erythema intensity result was “inactive”. In addition, the IC50 with HL-60 [1] is 0.67 µM; with HL-60 [2], 9.9 µM; with HeLa [3] it was 0.64 µM; with HeLa [4] it was above 20 µM.

For the compound `Cc1coc2c(O)c3oc(=O)c4c(c3cc12)CCCC4`, the Erythema intensity result in the assay listed under Cavia porcellus is “inactive”. Also, the IC50 with HL-60 [1] is 17 µM; with HL-60 [2] it was above 20 µM; with HeLa [3], 17.4 µM; in the assay on HeLa [4], above 20 µM.

In the case of `COc1c2occ(C)c2cc2c3c(c(=O)oc12)CCCC3`, the Erythema intensity entry in the assay filed under Cavia porcellus is “inactive”. Further, the IC50 is 13 µM in the assay with HL-60 [1], above 20 µM in the assay on HL-60 [2], 15.7 µM with HeLa [3] and above 20 µM in the assay on HeLa [4].

For the compound `Cc1coc2c(O)c3oc(=O)c4ccccc4c3cc12`, the Erythema intensity entry in the assay filed under Cavia porcellus was “inactive”. The IC50 in the assay with HL-60 [1], in the assay with HL-60 [2], in the assay with HeLa [3] and in the assay on HeLa [4] was above 20 µM throughout.

Turning to `COc1c2occc2cc2ccc(=O)oc12` [METHOXSALEN], the 50% inhibitory concentration (IC50) in the assay on HL-60 [2] and in the assay on HeLa [4] was above 20 µM each time.
